Test results published in article PMC9112330 (ACS Infectious Diseases, 2022).

Assay: In vivo fluorescence bioimaging / biodistribution
Set-up: species or system mouse
Conditions: n = 2
How it was run: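 AF680 was attached through a cysteine inserted between the PNA and the dendron, by maleimide coupling. Two NMRI-nu mice received 200 μL of 10 μM labelled conjugate. Under 2% isoflurane, epifluorescence was imaged at 675/720 nm from pre-injection to 48 h, followed by an ex vivo organ scan. Body and kidney ROI signals were expressed as % of initial signal (Y0, from linear regression of the first three points), and half-life came from one-phase decay fit.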

In the case of “H-(Gbu)8-(DAB)4-(DAB)2-DAB-Cys(AF680)-CTCATACTCT-NH2 [AF680-PNA4897]”, the “organ accumulation of remaining fluorescence” value (ex vivo scan of excised organs 48 h post i.v. administration) was “accumulated predominantly in the kidney and in the liver” and the “time to distribution in the whole body” value (i.v. tail vein, 200 μL of 10 μM, nude mice, near-IR fluorescence imaging) was under 5 min.
